Source: PubChem (Broad Institute)
RAD52 inh = RAD52 (human) annealing inhibition; P43351; recombinant RAD52 DNA annealing, FRET fluorescence; inhibition, % at 18.7 µM; 360,000 tested, 0.46% active;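 active = every replicate showing at least 50% inhibition; inconclusive = mean inhibition at least 50% but not in every replicate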
Target sequence (P43351 whole entry, looked up): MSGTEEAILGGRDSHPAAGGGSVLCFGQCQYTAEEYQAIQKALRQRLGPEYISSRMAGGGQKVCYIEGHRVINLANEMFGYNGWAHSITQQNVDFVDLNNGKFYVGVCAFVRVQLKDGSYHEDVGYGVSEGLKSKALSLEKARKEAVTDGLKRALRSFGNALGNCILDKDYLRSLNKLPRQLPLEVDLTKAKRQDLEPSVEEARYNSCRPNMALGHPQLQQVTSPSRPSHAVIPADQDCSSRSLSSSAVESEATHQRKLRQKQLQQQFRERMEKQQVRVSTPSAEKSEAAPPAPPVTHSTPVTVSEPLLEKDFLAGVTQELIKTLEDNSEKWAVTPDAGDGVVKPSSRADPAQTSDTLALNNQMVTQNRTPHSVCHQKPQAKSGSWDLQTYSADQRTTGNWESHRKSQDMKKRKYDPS
RAD54 inh = RAD54 (human) branch migration inhibition; Q92698; RAD54 Holliday junction branch migration, FAM/BHQ fluorescence; inhibition, % at 10.4 µM; 360,000 tested, 0.14% active; AID 602329;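 active = mean normalized replicate activity at least 40 and at least half of replicates scoring 40 or more; inconclusive = only one of the two criteria met; inactive = mean below 40 and under half of replicates reaching 40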;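 also: 0% = median of neutral control wells and 100% = median of positive control wells; inhibitors cause a drop in the FAM fluorescence signal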
S100A4 MyoIIA = inhibitors of human S100A4 binding to myosin IIA peptide; inhibition, % at 10.7 µM; P26447; S100A4/TAMRA-MyoIIA peptide fluorescence polarization; 360,000 tested, 0.14% active;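 active = mean inhibition of at least 70% across replicates, with every replicate also reaching that level; inconclusive = mean inhibition reaches 70% but some replicates fall short; inactive = mean inhibition below 70%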
Target sequence (P26447 whole entry, looked up): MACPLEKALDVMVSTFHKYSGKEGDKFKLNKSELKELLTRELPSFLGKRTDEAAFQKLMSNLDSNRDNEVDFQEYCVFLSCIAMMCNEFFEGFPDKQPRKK
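Test system – S100A4 monomer (human) · Compound – single-point compound testing · Schedule – 5 min incubation before reading · Probe or stimulus – TAMRA-labelled myosin IIA heavy-chain peptide probe, 5 nM · Benchmarks – neutral control DMSO, positive control TFP · Medium – Calcium-containing HEPES buffer, pH 7.2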
AF4-AF9 inh = inhibitors of human MLL-AF4/AF9 interaction; AlphaScreen, biotin-AF4 peptide binding to FLAG-AF9; inhibition, % at 10 µM; 350,000 tested, 0.47% active;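 active = every replicate reaching a set inhibition limit, whatever the replicate mean, cut at about 25% in these data; inconclusive = mean inhibition reaches that limit but some replicates miss it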;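 also: 0% = plate neutral control median and 100% = total signal loss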
GSIS activator = GLuc luminescence reporter in INS-1E cells, primary screen for activators of glucose-dependent secretion of insulin; INS-1E GLuc reporter insulin secretion, 2-3 h; activation, % at 16.6 µM; 370,000 tested, 0.61% active;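 active = lowest replicate activation of at least 40%, so every replicate reaches that level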;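 also: 0% = median of neutral control wells and 100% = median of IBMX positive control wells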
RAD52 DNA ctr = binds DNA, flagging false RAD52 inhibitor hits | AC50, µM | 1,000 tested, 8% active | shares compounds with RAD52 inh | Salmon sperm DNA/acridine orange FP displacement, DNA binding;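 active = fitted half-maximal concentration for signal loss at or below twice the highest dose tested, in every separate run, actives reach about 64 µM in these data; inconclusive = runs disagree, or flat partial signal loss, or poor fit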
* hit, by the source's call; i = inactive; ? = inconclusive; . = not tested or not shown. This is a sample that favours compounds with a hit; in the whole collection about 1.3% have one here.

SMILES | RAD52 inh | RAD54 inh | S100A4 MyoIIA | AF4-AF9 inh | GSIS activator | RAD52 DNA ctr
CCc1ccc2nc(N(CCCN(C)C)C(=O)c3ccc(S(=O)(=O)N4CCc5ccccc5C4)cc3)sc2c1 | 30.5 | 7.7 | 2.0 | 0.7 | -37.9 | .
CCOC(=O)c1c(C)n(-c2ccc(C)cc2)c2ccc(OCC(O)CN3CCN(C)CC3)cc12 (centres undefined) | 97.2* | . | 2.0 | 41.1* | 121.6* | i
Cc1cc(C)nc(/N=C(\N)Nc2ccc(OCc3ccccc3)cc2)n1 | 55.1* | . | -1.4 | 12.4 | -36.6 | i
COc1ccc2c3c([nH]c2c1)[C@@H](CO)N(C)CC31CCN(C(=O)NC(C)C)CC1 | . | . | . | -0.3 | 2.4 | .
COc1cccc(-c2ccc3c(c2)[C@@H]2[C@@H](CCN2C(=O)C2CC2)[C@@H](CO)N3)c1 | -56.0 | . | 4.3 | 7.5 | 12.1 | .
Cn1ccc2c(-c3ccc(F)cc3F)cc3c(c21)C1CCC3C1 (centres undefined) | -27.2 | -5.0 | 7.2 | 0.6 | 0.8 | .
CC(=O)N(C[C@H]1N[C@H](CO)[C@@H]1c1ccc(-c2cncnc2)cc1)C1CCCC1 | 1.8 | . | . | . | -6.5 | .
O=C(C[C@H]1C[C@H]2c3cc(NS(=O)(=O)c4ccc(F)cc4)ccc3O[C@H]2[C@H](CO)O1)N1CCCCC1 | 4.1 | 7.0 | 4.3 | -0.2 | -19.7 | .
COc1cc(NS(C)(=O)=O)ccc1Nc1c2ccccc2nc2ccccc12 | 54.9* | 55.8* | 5.4 | -1.0 | 4.5 | i
CC(=O)N[C@H]1CC[C@H](CC(=O)NCC2CCCCC2)O[C@@H]1CO | 1.0 | 8.5 | 0.2 | -2.1 | -8.4 | .
O=[N+]([O-])c1ccc(/C=N\N2CCN(Cc3ccccc3Cl)CC2)cc1 | -55.0 | -5.7 | -2.2 | 1.1 | 3.5 | .
O=C(N/N=C/c1cccc([N+](=O)[O-])c1)c1cc[n+](CCO)cc1 | 82.3* | 18.5 | 3.5 | 6.7 | -3.3 | i
CN(C)CCCNC(=O)/C(=C\c1ccc(-c2ccc(Br)cc2)o1)NC(=O)c1ccccc1 | 62.3* | ? | 1.4 | 28.6* | . | i
COc1cccc(C(=O)Nc2ccc3c(c2)C(=O)N(C)C[C@@H](OC)[C@@H](C)CN(C(C)=O)[C@H](C)CO3)c1 | 13.6 | -9.8 | 9.2 | 3.3 | -13.8 | .
COc1cc2nc(Nc3ccc(C)c(Cl)c3)nc(N)c2cc1OC | 73.1* | -3.9 | 6.3 | 32.9* | 1.1 | i
COc1ccc(C[C@@H]2CCn3cc(nn3)COC[C@@H](CC(C)C)NC2=O)cc1 | 7.0 | . | 6.4 | -1.8 | 14.5 | .
CCOC(=O)c1c(CN(C)C)n(C)c2c(O)c(N=NC(N)=O)c3ccc(Br)cc3c12 | 101.0* | 58.0* | -1.9 | -23.7 | 6.6 | i
O=c1ccn([C@@H]2O[C@H](CNCc3cccc4c3sc3ccccc34)[C@@H](O)[C@H]2O)c(=O)[nH]1 | 62.1* | 8.1 | -4.9 | 2.1 | . | i
CN1CCN(CCC(=O)N2c3ccccc3Sc3ccc(C(F)(F)F)cc32)CC1 | . | 17.5 | . | . | . | .
CCN(CC)CCOC(=O)c1ccc(N=CC2=C(O)CC(C)(C)CC2=O)cc1 | 70.9* | . | -4.5 | -9.3 | 22.6 | i
CN1CCC(N(C)C(=O)/C=C/c2cn(-c3ccccc3)nc2-c2cccs2)CC1 | 71.0* | . | -4.9 | 19.2 | 5.6 | i
COc1ccc(-c2cnc3c(-c4ccc(F)cc4)cnn3c2N)cc1 | 4.9 | -20.5 | -1.4 | 5.0 | -7.3 | .
CN1CCN(C(=O)C[C@H]2C[C@H]3c4cc(NC(=O)CC5CC5)ccc4O[C@H]3[C@@H](CO)O2)CC1 | 15.5 | 8.6 | 1.3 | -17.1 | 7.3 | .
Cc1ccc(C(=O)N/C(=C\c2ccc(-c3ccc(Cl)cc3)o2)C(=O)NCCCN(C)C)cc1 | 52.4* | . | -1.8 | 22.1 | 13.1 | i
CCN(CC)CCNC(=O)C(=O)NCC1OCCN1S(=O)(=O)c1cccs1 (centres undefined) | 53.8* | -6.6 | -6.5 | 18.4 | 2.6 | i
SMILES | RAD52 inh | RAD54 inh | S100A4 MyoIIA | AF4-AF9 inh | GSIS activator | RAD52 DNA ctr
OCCNc1c2ccccc2nc2ccccc12 | 78.8* | . | 6.1 | -1.8 | -7.5 | 60.3µM*
OC(CN1CCCCC1)Cn1c2ccccc2c2cc(Br)ccc21 (centres undefined) | 57.5* | 44.6 | -12.4 | 11.3 | -28.0 | i
C[C@@H]1CCCCO[C@@H](CN(C)C(=O)Nc2ccc(F)cc2)[C@H](C)CN([C@@H](C)CO)C(=O)c2cc(NC(=O)Nc3ccccc3)ccc2O1 | 21.4 | 14.1 | 9.2 | -1.5 | 7.7 | .
O=C(N/N=C/c1cc(Br)cc(Br)c1O)c1cccc(S(=O)(=O)N2CCOCC2)c1 | -1.2 | . | 3.0 | -16.5 | -0.2 | .
Cn1nnnc1Sc1ncnc2scc(-c3cccc(F)c3)c12 | -5.8 | -6.5 | 45.2 | 1.2 | 21.5 | .
COc1cc(/C=C2\SC(=S)N(NC(=O)c3ccc(O)cc3)C2=O)ccc1O | i | . | 0.8 | 8.0 | -23.2 | .
CN/C(=C/[N+](=O)[O-])NCCSCc1ccc(CN(C)C)o1 | 54.8* | 3.1 | -0.3 | -9.0 | . | i
CO[C@@H]1CN(C)C(=O)c2cc(NC(=O)Nc3cccc(F)c3)ccc2OC[C@@H](C)N(C(=O)Nc2c(C)noc2C)C[C@@H]1C | 3.0 | -3.7 | -23.4 | 6.6 | 1.0 | .
COc1ccc(-c2nc(NCCCN(C)C)c3ccccc3n2)cc1 | 87.2* | 90.5* | -4.8 | -12.2 | 5.1 | i
Nc1ccc(Nc2nc(-c3ccncc3)cs2)cc1 | -8.6 | -11.6 | 0.3 | 5.1 | 1.5 | .
CCOc1ccccc1NC(=O)CN(C)S(=O)(=O)c1cnc[nH]1 | -11.8 | . | 4.9 | 0.3 | -2.6 | .
OCCN1CCN(CC/C=C2/c3ccccc3Sc3ccc(C(F)(F)F)cc32)CC1 | 58.5* | 8.2 | -12.6 | 27.1* | 31.7 | i
O=C(C[C@H]1CC[C@H]2[C@@H](COC[C@@H](O)CN2S(=O)(=O)c2ccccc2)O1)NCc1ccc(-c2ccccc2)cc1 | 36.4 | -5.3 | 0.7 | 5.4 | -13.8 | .
COc1ccc(C(CCN2CCCC2)c2c(OC)cc(OC)c3c(-c4ccccc4)cc(=O)oc23)cc1 (centres undefined) | 32.8 | -3.6 | -0.8 | 14.8 | -23.3 | .
CCOC(=O)c1c(NC(=O)C(NCCN(C)C)c2ccccc2)sc2c1CCCC2 (centres undefined) | 63.5* | 16.3 | -2.4 | 28.8* | -15.9 | i
COCC(=O)N1C[C@@H]2[C@H](c3ccccc31)[C@H](CO)N2Cc1ccccc1 | -18.0 | 6.6 | . | . | 10.5 | .
CN1CCN(C2Cc3ccccc3Sc3ccc(Cl)cc32)CC1 (centres undefined) | 53.9* | 12.5 | 1.3 | 8.1 | . | i
COc1ccc2nc3cc(Cl)ccc3c(Nc3ccc(O)c(CN4CCN(C)CC4)c3)c2c1 | 103.8* | . | 8.9 | 58.6* | -15.3 | 6.08µM*
O=C(COc1ncnc2ccccc12)Nc1cccc(S(=O)(=O)N2CCOCC2)c1 | . | 2.1 | . | . | 0.9 | .
CCSc1ccc2c(c1)N(CCCN1CCN(C)CC1)c1ccccc1S2 | 63.2* | 25.9 | -3.1 | 64.9* | . | i
C[C@H]1CN([C@@H](C)CO)C(=O)Cc2cc(NS(=O)(=O)c3cccs3)ccc2O[C@H]1CN(C)CC1CCCCC1 | 20.2 | -8.5 | 4.8 | -17.0 | -0.9 | .
